OX1R antag-1 = OX1R (HCRTR1) antagonists, primary screen, fluorescence, CHO/OX1R cells, Fluo-8 calcium, orexin A; Fluo-8 calcium fluorescence; AID 434989, 2010; hit rate 0.43% among 330,000; Orexin/Hypocretin receptor type 1 (Homo sapiens), O43613; inhibition, % at 5 µM;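 active = inhibition above its plate's threshold, mean inhibition of all tested compounds on the plate plus 3 SD, cut at about 37% in these data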
EP2 mod = EP2 receptor modulators, cAMP readout, primary screen, cell-based, HTRF cAMP, PGE2 stimulation. EP2-expressing cells, cAMP HTRF FRET, PGE2 co-stimulation. induction, % at 25 µM. hit rate 0.83% among 260,000. AID 940, 2007;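 active = compounds whose cAMP rise, as percent of the full-agonist control response, exceeds 60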;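 also: rat C6 glioma line stably carrying human EP2 under a CMV promoter; the protocol text gives 20 µM as final concentration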
Target sequence (P43116 whole entry, looked up): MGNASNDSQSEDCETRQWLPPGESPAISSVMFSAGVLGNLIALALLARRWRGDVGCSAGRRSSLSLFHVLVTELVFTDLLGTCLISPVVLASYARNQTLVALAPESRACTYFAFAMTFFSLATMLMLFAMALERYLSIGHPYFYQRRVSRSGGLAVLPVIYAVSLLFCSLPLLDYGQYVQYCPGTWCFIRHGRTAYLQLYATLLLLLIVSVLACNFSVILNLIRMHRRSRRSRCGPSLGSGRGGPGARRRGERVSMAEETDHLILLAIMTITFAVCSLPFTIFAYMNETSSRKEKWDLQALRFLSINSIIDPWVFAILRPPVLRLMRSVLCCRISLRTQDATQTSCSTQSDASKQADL
OX1R antag-2 = antagonists of human orexin 1 receptor (OX1R) | OX1R-expressing cells, FRET antagonist read-out | hit rate 1.8% among 330,000 | Orexin/Hypocretin receptor type 1 (Homo sapiens), O43613 | inhibition, % at 6.6 µM; in the data active = inhibition mostly above about 38%, no sharp cut-off; inactive = mostly below about 40%
PGE2 EP2 inh = human EP2 receptor antagonists, primary screen, TR-FRET cAMP, C6 glioma cells. hit rate 0.52% among 260,000. C6 glioma cells expressing human EP2; cells stimulated with saturating PGE2. inhibition, % at 25 µM. Prostaglandin E2 receptor EP2 subtype (Homo sapiens), P43116. AID 1422, 2008;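 active = percent inhibition above 40 after rounding to a whole number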;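 also: rat C6 glioma host cells with rolipram phosphodiesterase inhibitor present; the protocol text gives 20 µM as final concentration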
CHO parental Ca = ATP-evoked calcium signal inhibitors, parental CHO, primary screen, counter-screen for OX1R antagonist project, cell-based, fluorescence, Fluo-8 calcium dye. inhibition, % at 5.6 µM. hit rate 0.63% among 330,000. parental CHO-K1, ATP-induced calcium, Fluo-8 fluorescence;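 active = inhibition above that plate's mean sample inhibition plus 3 SD, cut at about 26% in these data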
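Assay system: untransfected parental CHO cell line. Also added: ATP agonist challenge. Dosing: one dose, 5.6 µM nominal. Measured by: Fluo-8 fluorescence. Read-out: % inhibition. Benchmarks: ATP wells versus no-ATP DMSO wells. Repeats: no replicates.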
GPR7 antag = GPR7 receptor antagonists, primary screen, cell-based, fluorescence, single concentration. inhibition, % at 4.4 µM. hit rate 1.1% among 290,000. AID 1861, 2009. GPR7-expressing cells, fluorescence antagonist assay. Neuropeptides B/W receptor type 1 (Homo sapiens), P48145; in the data active = inhibition above about 16%, passing the limit was not always enough;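 also: cells stimulated with the agonist NPW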
Target sequence (P48145 whole entry, looked up): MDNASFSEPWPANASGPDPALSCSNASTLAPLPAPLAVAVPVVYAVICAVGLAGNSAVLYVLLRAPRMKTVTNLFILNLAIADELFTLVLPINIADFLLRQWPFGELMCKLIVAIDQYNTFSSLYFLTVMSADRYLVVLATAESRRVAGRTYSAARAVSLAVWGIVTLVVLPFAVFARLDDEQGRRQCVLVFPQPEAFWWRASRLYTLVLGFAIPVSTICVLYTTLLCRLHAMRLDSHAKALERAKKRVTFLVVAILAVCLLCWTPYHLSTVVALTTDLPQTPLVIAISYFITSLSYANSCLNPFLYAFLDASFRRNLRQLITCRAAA
EP2 confirm = cAMP induction in EP2, EP4, beta2-AR and parental cells, confirmation, counter-screen for EP2 modulator project, cell-based, five parallel assays, C6 glioma, HEK293; calls only at 20 µM (by protocol); hit rate 47% among 1,300; cAMP HTRF induction; plus low (about EC15) PGE2 agonist; AID 1080, 2008; shares compounds with EP2 mod;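 active = cAMP induction above 50% in the main assay while under 30% in all four parallel counter assays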;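 also: rat C6 glioma cells stably expressing human EP2 receptor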
Large screens that a line does not name were inactive (follow-up assays come after a bar, where shown); ! = not active in a repeat. Only some compounds are listed: those with a hit (about 3.7% of all), similar ones and a draw of the others.

Cc1ccc2cccc(OCC(=O)N(C)CC(=O)Nc3ccc(F)cc3)c2n1	none (no result: EP2 mod, PGE2 EP2 inh, GPR7 antag)
c1ccc(-c2noc(CN3CCN(C(c4ccccc4)c4ccccc4)CC3)n2)cc1	none | EP2 confirm inactive
CCOC(=O)c1ccccc1NC(=O)C(C)Oc1ccccc1 (stereo unspecified)	none | EP2 confirm active
CCn1ncc(Br)c1C(=O)Nc1sc2c(c1C(=O)OC)CCC2	none (no result: EP2 mod)
Cc1ccc(C)c(N=C2CCCN2Cc2ccccc2)c1C#N	EP2 mod 78.3 | EP2 confirm active
COc1ccc(C)cc1-n1c(=O)c2ccccc2c2ccccc2c1=O	EP2 mod 74 (no result: OX1R antag-1, OX1R antag-2, CHO parental Ca) | EP2 confirm inactive
CCOc1cc(CNc2ccc3cn[nH]c3c2)ccc1OC	none
Cn1c(=O)c2c(nc(SCC(=O)N3CCc4ccccc4C3)n2C)n(C)c1=O	EP2 mod 82.2 | EP2 confirm inactive
c1ccc(-c2noc(CN3CCN(c4ccccc4)CC3)n2)cc1	none
Cc1ccc(/C=C/c2nc3ccccc3c(=O)n2CCc2ccccc2)cc1	EP2 mod 81 | EP2 confirm active
CC1Cc2ccccc2N1C(=O)CNCCCN(C)C (stereo unspecified)	none (no result: PGE2 EP2 inh)
O=C(Nc1ccno1)Nc1ccc(Cl)cc1Cl	none
CCc1ccc(NC(=S)N(CCCN2CCOCC2)Cc2ccccn2)cc1	none
CCCNC(=O)C(=O)NCC(c1ccc2c(c1)OCO2)N1CCN(c2ccc(F)cc2)CC1 (stereo unspecified)	none (no result: EP2 mod, PGE2 EP2 inh)
O=S(=O)(c1ccccc1)c1nc(-c2ccco2)oc1N1CCCCCC1	EP2 mod 68 | EP2 confirm inactive
COc1ccccc1NC(=O)c1cc2c(CO)cnc(C)c2oc1=Nc1ccccc1	none (no result: EP2 mod, PGE2 EP2 inh)
COc1ccc(-c2ccc(=O)n(CC3CCN(C(=O)C(C)C)CC3)n2)cc1	none (no result: OX1R antag-1, OX1R antag-2, PGE2 EP2 inh, CHO parental Ca, GPR7 antag)
Cc1ccccc1NC(=O)/C(C#N)=C\c1cc(C)n(-c2ccc(C(=O)O)cc2)c1C	none
O=C(CNCC1CCCCC1)Nc1ccccc1N1CCCCC1	EP2 mod 66 | EP2 confirm active
CC(=O)c1c(C)[nH]c(C(=O)OCc2ccc([N+](=O)[O-])cc2)c1C	none (no result: EP2 mod, PGE2 EP2 inh)
Nc1nc(N)c2nccnc2n1	none (no result: OX1R antag-1, OX1R antag-2, CHO parental Ca, GPR7 antag)
O=C(CC(Sc1ccccc1)c1cccs1)c1ccco1 (stereo unspecified)	EP2 mod 89 | EP2 confirm inactive
CC1=CC2C(CC1=O)C(C)=CCC2C(C)C (stereo unspecified)	none (no result: OX1R antag-1, OX1R antag-2, CHO parental Ca, GPR7 antag) | EP2 confirm active
O=C(Cc1ccc(Cl)cc1)Nc1cccc(S(=O)(=O)Nc2ccccc2F)c1	none
S=c1[nH]nc(CSc2nc3ccccc3s2)n1Cc1ccccc1	none | EP2 confirm inactive
COc1ccc(S(=O)(=O)n2nc(-c3cc(OC)c(OC)c(OC)c3)cc2N)cc1OC	none
COc1ccc(OC)c(C(=O)c2coc3ccc(OCC(=O)O)cc23)c1	EP2 mod 65.4 | EP2 confirm inactive
CN1C(=O)/C(=C/c2ccccc2OCc2cccc(F)c2)N(C)C1=S	EP2 mod 70 | EP2 confirm active
O=S(=O)(c1ccc(F)c(F)c1)N1CCN(c2ncccn2)CC1	none (no result: EP2 mod, PGE2 EP2 inh)
CCCCNC(=O)C1CC(c2cccc([N+](=O)[O-])c2)=NO1 (stereo unspecified)	none
O=C(O)/C=C/c1ccccc1Oc1ccc(Cl)cc1Cl	EP2 mod 87.3 | EP2 confirm active
Cc1cc(O)ccc1C1(c2ccc(O)cc2C)OC(=O)c2ccccc21	EP2 mod 67.0 | EP2 confirm inactive
O=C(NCc1ccco1)c1ccc2c(c1)S(=O)(=O)c1ccccc1C2=O	none (no result: EP2 mod, GPR7 antag)
CCc1cc(-c2[nH]ncc2-c2ccc3c(c2)OCO3)c(O)cc1O	none (no result: PGE2 EP2 inh) | EP2 confirm inactive
O=C(Nc1ccccc1N1CCCCC1)c1cccc([N+](=O)[O-])c1	none | EP2 confirm active
COC(=O)c1nc2n(n1)C(c1ccc(OC)c(OC)c1)C(C(=O)OC1CCCCC1)=C(C)N2 (stereo unspecified)	none
CC(C)(C)c1ccc(O)c(CN(Cc2c(O)ccc3ccccc23)C2CCCCC2)c1	none (no result: OX1R antag-1, OX1R antag-2, CHO parental Ca, GPR7 antag)
Cc1ccc(Cn2ccc(=O)c(OCc3c(Cl)cccc3Cl)c2C)cc1	EP2 mod 66.6 | EP2 confirm active
CCOc1nc2cccc(C(=O)OC(C)OC(=O)OC3CCCCC3)c2n1Cc1ccc(-c2ccccc2-c2nn[nH]n2)cc1 (stereo unspecified)	none (no result: OX1R antag-1, OX1R antag-2, CHO parental Ca, GPR7 antag) | EP2 confirm inactive
CCOc1ccccc1C(=O)Nn1c(C2CCC2)nc2ccccc2c1=O	none
O=C(NCCc1ccccc1)c1ccc2c(c1)N(Cc1ccccc1)C(=O)CS2=O (stereo unspecified)	none
COc1ccccc1-c1nc2nc(C)cc(C)n2n1	none (no result: OX1R antag-1, OX1R antag-2, CHO parental Ca, GPR7 antag)
CCOC(=O)C1=C(C)NC(C)=C(C(=O)OC)C1c1cccc(Cl)c1Cl (stereo unspecified)	EP2 mod 65! | EP2 confirm inactive
CCOC(=O)c1ccccc1NC(=O)CSc1ccccc1	EP2 mod 78.8 | EP2 confirm inactive
Cn1c(=O)c2c(nc(Oc3ccc4c(c3)OCO4)n2Cc2ccc(F)cc2)n(C)c1=O	none
CCc1nnc2n1N=C(c1ccc(-c3cc(Cl)ccc3Cl)o1)CS2	EP2 mod 68 | EP2 confirm active
CCOC(=O)c1sc2nc3c(SCC(=O)O)cc(C(=O)c4cc(F)ccc4O)cn3c(=O)c2c1C	EP2 mod 76.5 | EP2 confirm active
Cc1ccccc1Cn1c(=N)n(CC(O)c2ccco2)c2ccccc21 (stereo unspecified)	none
COc1ccccc1CNC(=O)C1(c2ccc(Cl)cc2)CC1	EP2 mod 69 | EP2 confirm inactive
Cc1occc1-c1nnc(SCC(=O)Nc2ccccc2N2CCCCC2)n1C	none | EP2 confirm inactive
O=C(CC1C(=O)NCCN1C(=O)Nc1ccc(Cl)cc1)Nc1ccc(F)cc1 (stereo unspecified)	none
CCN(C(=O)CSc1nc2ccccc2[nH]1)C1CCS(=O)(=O)C1 (stereo unspecified)	none (no result: EP2 mod, PGE2 EP2 inh, GPR7 antag)
COCCOc1cc(NC(=O)c2sccc2Oc2ccc([N+](=O)[O-])cc2F)c(Cl)cc1Cl	none
O=C(Cc1c(F)cccc1Cl)Nc1ccccc1N1CCCCC1	EP2 mod 75 | EP2 confirm active
CCOC(=O)c1c(NC(=O)c2ccncc2)sc(C)c1C	EP2 mod 74 | EP2 confirm active
C/C(=N\NC(=O)NC1CCCCC1)C1CCCCC1	EP2 mod 70.9 | EP2 confirm inactive
CCc1nnc(NC(=O)CSc2ncc(-c3ccccc3)n2C)s1	none
CS(=O)(=O)NCCCNc1ccc(C(F)(F)F)cc1[N+](=O)[O-]	none
CCN1C(c2ccccc2)C(C)C(=O)C(C)C1c1ccccc1 (stereo unspecified)	EP2 mod 71 | EP2 confirm active

From PubChem BioAssay
